Data: PubChem BioAssay
Calls of active or inactive are those of the source.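 Rule for the calls, unless noted: active = viability at or below 10% of carrier control in both of two separate runs; inconclusive = viability at or below 10% in only one of the two runs; inactive = the rest.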

Experiments:
[1] = reducers of endogenous Her2 protein level, primary screen, SKBR3 breast tumor cells, AlphaScreen, ATP viability (AID 461;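 active = Her2 level under about 52% in both replicate screens, with viability over 70% of control, limit read from the data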;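 for Her2 level: lower value means less Her2 protein in the cells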;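 for viability: percent of carrier control wells set as 100% viability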); conditions: 18-24 h, measured here: SKBR3 viability, ATP luminescence, at 10 µM
[2] = biological target: Receptor tyrosine-protein kinase erbB-2 (Homo sapiens) (UniProt P04626); test: as above; conditions: 18-24 h, at 10 µM, stronger effect = lower value
Sequence of Receptor tyrosine-protein kinase erbB-2 (Homo sapiens) (P04626 whole entry, looked up): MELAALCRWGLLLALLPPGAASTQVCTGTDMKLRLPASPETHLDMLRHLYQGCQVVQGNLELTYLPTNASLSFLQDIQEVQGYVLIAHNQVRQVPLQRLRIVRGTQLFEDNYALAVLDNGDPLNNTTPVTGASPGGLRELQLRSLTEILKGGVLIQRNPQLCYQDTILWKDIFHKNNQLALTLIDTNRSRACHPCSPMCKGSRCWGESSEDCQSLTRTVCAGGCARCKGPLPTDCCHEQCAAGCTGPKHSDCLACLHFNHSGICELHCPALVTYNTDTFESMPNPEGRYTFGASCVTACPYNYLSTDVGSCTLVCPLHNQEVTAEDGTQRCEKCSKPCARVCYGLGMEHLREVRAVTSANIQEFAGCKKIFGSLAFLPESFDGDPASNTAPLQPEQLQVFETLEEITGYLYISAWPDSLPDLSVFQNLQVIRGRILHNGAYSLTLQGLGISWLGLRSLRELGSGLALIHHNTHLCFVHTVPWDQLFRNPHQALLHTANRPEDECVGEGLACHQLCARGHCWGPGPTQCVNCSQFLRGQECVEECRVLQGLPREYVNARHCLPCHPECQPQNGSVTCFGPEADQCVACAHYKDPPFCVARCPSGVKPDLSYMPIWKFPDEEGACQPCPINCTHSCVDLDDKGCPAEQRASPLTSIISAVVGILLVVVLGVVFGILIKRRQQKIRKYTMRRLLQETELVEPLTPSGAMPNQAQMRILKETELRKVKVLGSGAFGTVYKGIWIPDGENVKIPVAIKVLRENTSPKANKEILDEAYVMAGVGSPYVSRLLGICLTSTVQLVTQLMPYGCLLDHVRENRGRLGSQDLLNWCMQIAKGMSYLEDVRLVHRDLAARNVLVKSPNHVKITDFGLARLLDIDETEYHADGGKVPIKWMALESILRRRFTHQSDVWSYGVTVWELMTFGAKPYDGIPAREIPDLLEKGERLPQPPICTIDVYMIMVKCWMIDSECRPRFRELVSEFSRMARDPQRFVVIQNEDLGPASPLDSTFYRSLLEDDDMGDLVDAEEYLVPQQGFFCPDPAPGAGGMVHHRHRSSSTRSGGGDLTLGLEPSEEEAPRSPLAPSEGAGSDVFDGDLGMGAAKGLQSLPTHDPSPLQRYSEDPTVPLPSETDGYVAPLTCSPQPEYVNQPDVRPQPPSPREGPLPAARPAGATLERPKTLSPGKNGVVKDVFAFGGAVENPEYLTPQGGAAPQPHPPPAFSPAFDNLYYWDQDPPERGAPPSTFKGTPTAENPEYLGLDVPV

[3] = SK-BR-3 cell growth inhibitors, pilot screen, 24 h, human (AID 572); conditions: SK-BR-3 viability, CellTiter-Glo luminescence, at 10 µM, stronger effect = lower value;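 note: compound exposure lasted between 18 and 24 h rather than exactly 24 h; 100% = carrier-treated control wells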
[4] = HUVEC growth inhibition – cell-based, human, primary screen (AID 575;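 active = viability at or below 30% in both replicate assays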;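 note: 100% = median of untreated cell wells with 0.1% DMSO on each plate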); conditions: HUVEC proliferation, CellTiter-Glo luminescence, 72 h; at 10 µM; stronger effect = lower value
Method in brief: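 Test system: HUVEC primary cells. Quantity: 1250 endothelial cells in each well. Dosing: single-point 10 µM, DMSO 0.1% final. Incubation: 72 h treatment at 37 °C. Measured by: CTG luminescence. Control set: DMSO cell controls and MePR drug controls. Plate: collagen-coated 384-well format.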

[5] = growth inhibitors of H69AR lung tumor, primary screen, human, duplicate replicates (AID 580;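 active = viability at or under a set limit in both replicates, limit being median viability minus 3 SD, cut at about 48% in these data, passing the limit was not always enough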;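 note: 100% = mean luminescence of untreated wells and 0% = no signal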); conditions: H69AR lung tumor cells viability, ATP luminescence, 72 h; at 10 µM; stronger effect = lower value
[6] = reversal of MRP1-mediated doxorubicin resistance, pilot screen, H69AR cells, doxorubicin co-treatment (AID 601;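 active = viability loss from added drug above about 55%, and viability with drug at most 40%, in both replicates, limit read from the data, passing the limit was not always enough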); conditions: CellTiter-Glo, 72 h, at 10 µM; for differential viability (reversal): stronger effect = higher value
[7] = H69AR cells + 2 uM doxorubicin, measured here: viability with 2 uM doxorubicin, stronger effect = lower value
[8] = H69AR cells, compound alone cytotoxicity

| SMILES | viability [1] [%] | Her2 level [2] | viability [3] | viability [4] | viability [5] | differential viability (reversal) ([6]; H69AR cells + 2 uM doxorubicin) | viability [6, 7] [%] | viability [6, 8] [%] |
| --- | --- | --- | --- | --- | --- | --- | --- | --- |
| CN(C)CCCN1c2ccccc2CCc2ccccc21 | 105 | 104% (inactive) | 105% (inactive) | 81% (inactive) | 77.7% (inactive) | 4.16% (inactive) | 73.5 | 77.7 |
| Nc1nnc(-c2cccc(Cl)c2Cl)c(N)n1 | 109 | 124% (inactive) | 109% (inactive) | 103% (inactive) | 97.1% (inactive) | 3.66% (inactive) | 93.4 | 97.1 |
| C[C@@H]1C[C@H]2[C@@H]3CCC4=CC(=O)C=C[C@]4(C)[C@@]3(F)[C@@H](O)C[C@]2(C)[C@H]1C(=O)CO | 84 | 150% (inactive) | 84% (inactive) | 102% (inactive) | 91.2% (inactive) | -10.7% (inactive) | 102 | 91.2 |
| C[C@]12CC[C@@H]3c4ccc(O)cc4CC[C@H]3[C@@H]1CC[C@@H]2OC(=O)CCC(=O)O | 118 | 111% (inactive) | 118% (inactive) | 99.3% (inactive) | 105% (inactive) | 0.94% (inactive) | 104 | 105 |
| CCN1CCN(c2cc3c(cc2F)c(=O)c(C(=O)O)cn3C2CC2)CC1 | 103 | 98.5% (inactive) | 103% (inactive) | 98.3% (inactive) | 92% (inactive) | 3.18% (inactive) | 88.8 | 92 |
| CN(C)[C@@H]1C(=O)C(C(N)=O)=C(O)[C@@]2(O)C(=O)C3=C(O)c4c(O)ccc(Cl)c4[C@@H](O)[C@H]3C[C@@H]12 | 140 | 108% (inactive) | 140% (inactive) | 101% (inactive) | 84.2% (inactive) | 0.66% (inactive) | 83.6 | 84.2 |
| Cc1nnc(SCC2=C(C(=O)O)N3C(=O)[C@@H](NC(=O)Cn4cnnn4)[C@H]3SC2)s1 | 88.5 | 99.5% (inactive) | 88.5% (inactive) | 105% (inactive) | 101% (inactive) | 1.93% (inactive) | 98.7 | 101 |
| Cc1nnc(NS(=O)(=O)c2ccc(N)cc2)s1 | 93.5 | 126% (inactive) | 93.5% (inactive) | 105% (inactive) | 96.2% (inactive) | -10.4% (inactive) | 107 | 96.2 |
| Nc1ccc(S(=O)(=O)NC(=O)c2ccccc2)cc1 | 104 | 100% (inactive) | 104% (inactive) | 90% (inactive) | 98.5% (inactive) | 6.16% (inactive) | 92.4 | 98.5 |
| c1ccc2c(CC3=NCCN3)cccc2c1 | 101 | 99.5% (inactive) | 101% (inactive) | 91.7% (inactive) | 93.8% (inactive) | 14.9% (inactive) | 78.9 | 93.8 |
| CCC(=O)O[C@]1(C(=O)CCl)[C@@H](C)C[C@H]2[C@@H]3CCC4=CC(=O)C=C[C@]4(C)[C@@]3(F)[C@@H](O)C[C@@]21C | 122 | 86.5% (inactive) | 122% (inactive) | 84.9% (inactive) | 87.3% (inactive) | -13.3% (inactive) | 101 | 87.3 |
| COc1cc2nc(N3CCN(C(=O)C4CCCO4)CC3)nc(N)c2cc1OC (stereo unspecified) | 100 | 99% (inactive) | 100% (inactive) | 98.5% (inactive) | 91.6% (inactive) | -0.44% (inactive) | 92 | 91.6 |
| Cc1cn([C@H]2C[C@H](N=[N+]=[N-])[C@@H](CO)O2)c(=O)[nH]c1=O | 91.5 | 90% (inactive) | 91.5% (inactive) | 104% (inactive) | 96.5% (inactive) | 4.1% (inactive) | 92.4 | 96.5 |
| NS(=O)(=O)c1cc2c(cc1Cl)NC(C1C[C@H]3C=C[C@@H]1C3)NS2(=O)=O (stereo partly specified) | 110 | 130% (inactive) | 110% (inactive) | 88.3% (inactive) | 92.7% (inactive) | -10.8% (inactive) | 104 | 92.7 |
| CN(C)CCOC(C)(c1ccccc1)c1ccccn1 (stereo unspecified) | 79.5 | 120% (inactive) | 79.5% (inactive) | 113% (inactive) | 93.5% (inactive) | -11.6% (inactive) | 105 | 93.5 |
| NC(N)=NS(=O)(=O)c1ccc(N)cc1 | 100 | 105% (inactive) | 100% (inactive) | 89.2% (inactive) | 98.8% (inactive) | -2.93% (inactive) | 102 | 98.8 |
| Cc1cc(NC(=O)C2=C(O)c3ccccc3S(=O)(=O)N2C)no1 | 96.5 | 113% (inactive) | 96.5% (inactive) | 109% (inactive) | 112% (inactive) | 16.9% (inactive) | 94.7 | 112 |
| Clc1ccc(Cn2c(CN3CCCC3)nc3ccccc32)cc1 | 92.5 | 112% (inactive) | 92.5% (inactive) | 85.5% (inactive) | 73.3% (inactive) | -12.6% (inactive) | 85.9 | 73.3 |
| C[C@]12CCC(=O)C=C1CC[C@@H]1[C@@H]2CC[C@@]2(C)[C@H]1CC[C@]2(O)C(=O)CO | 99 | 142% (inactive) | 99% (inactive) | 97.7% (inactive) | 92.8% (inactive) | -6.52% (inactive) | 99.4 | 92.8 |

| SMILES | viability [1] [%] | Her2 level [2] | viability [3] | viability [4] | viability [5] | differential viability (reversal) ([6]; H69AR cells + 2 uM doxorubicin) | viability [6, 7] [%] | viability [6, 8] [%] |
| --- | --- | --- | --- | --- | --- | --- | --- | --- |
| CN(CCO)CC(O)Cn1cnc2c1c(=O)n(C)c(=O)n2C (stereo unspecified) (tested in a mixture with another compound) | 87 | 88.5% (inactive) | 87% (inactive) | 94.1% (inactive) | 83.6% (inactive) | -2.31% (inactive) | 85.9 | 83.6 |
| CCOc1ccc2nc(S(N)(=O)=O)sc2c1 | 127 | 92% (inactive) | 127% (inactive) | 59% (inactive) | 67.6% (inactive) | 7.23% (inactive) | 60.4 | 67.6 |
| Cc1cccc(Nc2ccccc2C(=O)O)c1C | 85 | 105% (inactive) | 85% (inactive) | 65.7% (inactive) | 99.4% (inactive) | -3.9% (inactive) | 103 | 99.4 |
| CCCC(=O)O[C@]1(C(=O)COC(C)=O)CC[C@H]2[C@@H]3C[C@H](F)C4=CC(=O)C=C[C@]4(C)[C@@]3(F)[C@@H](O)C[C@@]21C | 95 | 97.5% (inactive) | 95% (inactive) | 96.9% (inactive) | 95.6% (inactive) | -8.84% (inactive) | 104 | 95.6 |
| Nc1nc(F)nc2c1ncn2[C@@H]1O[C@H](CO)[C@@H](O)[C@@H]1O | 97 | 104% (inactive) | 97% (inactive) | 65.7% (inactive) | 103% (inactive) | -2.94% (inactive) | 106 | 103 |
| C[N+]12CCC(CC1)C(OC(=O)C(O)(c1ccccc1)c1ccccc1)C2 (stereo unspecified) | 97.5 | 96.5% (inactive) | 97.5% (inactive) | 100% (inactive) | 90.7% (inactive) | 11.9% (inactive) | 78.7 | 90.7 |
| CCC(NC(C)C)C(O)c1ccc(O)c(O)c1 (stereo unspecified) | 87.5 | 88% (inactive) | 87.5% (inactive) | 105% (inactive) | 85% (inactive) | -6.46% (inactive) | 91.5 | 85 |
| CCN(CC)CCNC(=O)c1cc(S(C)(=O)=O)ccc1OC | 114 | 95% (inactive) | 114% (inactive) | 102% (inactive) | 111% (inactive) | 14.5% (inactive) | 96.1 | 111 |
| C[C@]12C[C@H](O)[C@H]3[C@@H](CCC4=CC(=O)CC[C@@]43C)[C@@H]1CC[C@@H]2C(=O)CO | 106 | 104% (inactive) | 106% (inactive) | 105% (inactive) | 88.3% (inactive) | -5.99% (inactive) | 94.3 | 88.3 |
| CC1(C)S[C@@H]2[C@H](NC(=O)Cc3ccccc3)C(=O)N2[C@H]1C(=O)O | 94.5 | 94.5% (inactive) | 94.5% (inactive) | 95.4% (inactive) | 109% (inactive) | 13.5% (inactive) | 95.6 | 109 |
| CC(C)(C)NC[C@H](O)COc1nsnc1N1CCOCC1 | 112 | 110% (inactive) | 112% (inactive) | 99.8% (inactive) | 106% (inactive) | 2.23% (inactive) | 104 | 106 |
| CC(=O)Oc1cc(C(C)C)c(OCCN(C)C)cc1C | 96.5 | 118% (inactive) | 96.5% (inactive) | 105% (inactive) | 99% (inactive) | 1.28% (inactive) | 97.8 | 99 |
| C[C@]12CCC(=O)C=C1CC[C@@H]1[C@@H]2C(=O)C[C@@]2(C)[C@H]1CC[C@]2(O)C(=O)CO | 82.5 | 110% (inactive) | 82.5% (inactive) | 98% (inactive) | 101% (inactive) | 12.6% (inactive) | 88.8 | 101 |
| Cc1ccccc1C(OCCN(C)C)c1ccccc1 (stereo unspecified) | 93 | 86% (inactive) | 93% (inactive) | 98.9% (inactive) | 91.3% (inactive) | 10.8% (inactive) | 80.5 | 91.3 |
| N=c1c[n+](N2CCOCC2)[n-]o1 | 114 | 100% (inactive) | 114% (inactive) | 97.7% (inactive) | 96.5% (inactive) | -4.17% (inactive) | 101 | 96.5 |
| CC[N+](C)(CC)CCOC(=O)C(O)(c1ccccc1)C1CCCCC1 (stereo unspecified) | 91.5 | 97.5% (inactive) | 91.5% (inactive) | 98.9% (inactive) | 110% (inactive) | 12.8% (inactive) | 97 | 110 |
| CC(COc1ccccc1)NC(C)C(O)c1ccc(O)cc1 (stereo unspecified) | 97 | 105% (inactive) | 97% (inactive) | 88.5% (inactive) | 88.6% (inactive) | -17.2% (inactive) | 106 | 88.6 |
| COc1ccc(/C=C(/C#N)c2cccnc2)cc1OC | 92 | 97.5% (inactive) | 92% (inactive) | 96.9% (inactive) | 103% (inactive) | 6.09% (inactive) | 96.7 | 103 |
